Only some compounds are listed: those with a hit (about 5.1% of all), similar ones and a draw of the others.
M1 antagonist – antagonists of rat M1 muscarinic receptor. Muscarinic acetylcholine receptor M1 (Rattus norvegicus), P08482. CHO-M1 cells, Fluo-4 calcium, ACh EC80 antagonist mode; hits give low values. B-score at 10 µM. 64,000 tested, 3.4% active. AID 628, 2007;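 active = calcium fluorescence response, raw or row-and-column corrected B-score, differing from the plate sample mean either way at a set confidence level, mostly lower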
Hsp90 block – tumor Hsp90 inhibitors, primary screen, cell lysate, fluorescence polarization, NCI-N417 lysate. Heat shock protein HSP 90-alpha (Homo sapiens), P07900. AID 429, 2006. inhibition, % at 30 µM. 64,000 tested, 0.35% active. Cy3B-geldanamycin FP displacement;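 active = inhibition above 50%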;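 also: 0% = tracer plus lysate wells and 100% = tracer alone without lysate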
Ecoli WT expand – growth inhibitors of wild-type E. coli, primary screen, strain BW25113, expanded library, OD600; growth inhibition, % at 100 µM; AID 710, 2007; 98,000 tested, 0.15% active; OD600 absorbance;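 active = growth inhibition above about 50% at one test dose, limit read from the data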;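 also: growth measured after 20 h incubation at 37 °C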
M1 ag – M1 muscarinic receptor agonists, primary screen, CHO-M1 cells, Fluo-4 calcium, agonist mode | Muscarinic acetylcholine receptor M1 | Fluo-4 calcium fluorescence; hits give high values | B-score at 10 µM | 64,000 tested, 3% active | AID 626, 2007;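 active = fluorescence rise, raw or as B-score row- and column-corrected plate score, outside the 99.7% band of its plate's samples, either direction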
BAP1 block – inhibitors of BAP1 deubiquitinase, primary screen, biochemical, Ub-AMC fluorescence, kinetic; Ubiquitin carboxyl-terminal hydrolase BAP1 (Homo sapiens), Q92560; recombinant BAP1, Ub-AMC hydrolysis fluorescence kinetic; hits give low values; calls only at 20 µM; 72,000 tested, 0.48% active; AID 436, 2006;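 active = activity remaining at or below 50% of control, provided the compound also passes the data quality filters; inactive = the rest, including low values that fail the filters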;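 also: 100% = DMSO wells rate and 0% = substrate alone blank rate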
Ecoli tolC – growth inhibitors of E. coli tolC mutant, primary screen, strain BW25113 ΔtolC::kan, 384-well | OD615 | AID 573, 2007 | 65,000 tested, 2.2% active | growth inhibition, % at 10 µM (by protocol);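 active = growth inhibition at or above a cutoff equal to the mean over every tested compound plus 3 SD, cut at about 60% in these data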;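 also: growth measured after 20 h incubation at 37 °C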
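signal = optical density read at 615 nm | test system = E. coli ΔtolC::kan strain BW25113 | timing = 20 h compound exposure of bacteria at 37 °C | buffer or medium = LB medium plus 50 µg/mL kanamycin | compound dosing = 10 µM final, single dose | evaluation = % inhibition of E. coli growth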
M1 ag confirm – rat M1 muscarinic receptor agonists, confirmation, CHO-M1 cells, Fluo-4 calcium, duplicate retest | shares compounds with M1 ag | Fluo-4 calcium fluorescence, agonist mode; actives lie on both sides | fluorescence change (max-min) at 10 µM | 1,700 tested, 19% active | AID 1488, 2009;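 active = fluorescence change differs from the solvent-only DMSO control mean at a set confidence level in both duplicate runs; inconclusive = differs from solvent-only control mean in just one of two runs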;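 also: an EC20 dose of acetylcholine follows compound addition during the same imaging run; raw fluorescence intensity difference in instrument units with no normalization to controls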
M4 ag counter – agonist activity at rat M4 receptor, confirmation, counter-screen for M1 allosteric modulator project, cell-based, agonist mode; shares compounds with M1 ag; fluorescence change (max-min) at 10 µM; AID 1741, 2009; 1,700 tested, 9% active; CHO M4/Gqi5 cells, Fluo-4 calcium fluorescence; actives lie on both sides;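 active = fluorescence change differing from the plate's solvent-only control wells at 99.7% confidence in both duplicates, whether higher or lower; inconclusive = differs from solvent controls in only one of two duplicates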
Target sequence (P08485 whole entry, looked up): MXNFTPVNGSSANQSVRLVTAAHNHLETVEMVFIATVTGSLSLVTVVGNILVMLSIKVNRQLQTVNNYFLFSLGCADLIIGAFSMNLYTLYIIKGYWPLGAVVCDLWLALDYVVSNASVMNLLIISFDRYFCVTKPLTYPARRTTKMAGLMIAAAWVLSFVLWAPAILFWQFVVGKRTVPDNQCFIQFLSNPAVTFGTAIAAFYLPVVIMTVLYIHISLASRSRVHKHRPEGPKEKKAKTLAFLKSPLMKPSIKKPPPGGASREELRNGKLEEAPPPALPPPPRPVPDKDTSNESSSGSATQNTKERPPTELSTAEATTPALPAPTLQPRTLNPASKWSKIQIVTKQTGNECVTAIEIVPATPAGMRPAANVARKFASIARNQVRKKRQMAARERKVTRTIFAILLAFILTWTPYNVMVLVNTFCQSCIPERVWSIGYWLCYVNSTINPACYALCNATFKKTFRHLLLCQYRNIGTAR
Starred values were filed as active, the others as inactive; i = inactive; ? = inconclusive; . = no result shown.

SMILES | M1 antagonist | Hsp90 block | Ecoli WT expand | M1 ag | BAP1 block | Ecoli tolC | M1 ag confirm | M4 ag counter
O=C(CCCN1C(=O)c2ccccc2C1=O)Nc1ccccc1C(=O)N1CCOCC1 | 0.681 | -3.7 | 0.0 | 2.31* | i | 5.8 | -18.9 | -31
Cc1ccc(OC2=NS(=O)(=O)c3cc([N+](=O)[O-])ccc32)cc1 | . | . | . | . | i | . | . | .
COc1cc([N+](=O)[O-])ccc1NC(=O)c1ccc(S(=O)(=O)N2CC(C)CC(C)C2)cc1 (stereo not given) | . | . | . | . | i | . | . | .
O=C(O)CN1C(=O)c2ccccc2S1(=O)=O | . | . | . | . | i | . | . | .
CCN(CC)C(=O)CSc1nc2ccccc2c(=O)n1CC1CCCCC1 | -0.0418 | -3.8 | -1.0 | 0.331 | i | 11.3 | . | .
COc1ccc(Cl)cc1NC(=O)C1=C(C)NC(=O)NC1c1ccc(N(C)C)cc1 (stereo not given) | . | . | . | . | i | . | . | .
O=C1C2CC=C(Cl)CC2C(=O)N1CC1Cc2ccccc2CO1 (stereo not given) | 0.426 | -2.9 | -3.0 | 2.23* | i | 33.6 | 27.8 | -18.3
O=C(CSc1ncn[nH]1)Nc1nc(-c2ccccc2)cs1 | . | . | 8.0 | . | . | . | . | .
CCOC(=O)C1CCN(S(=O)(=O)c2cccc(-c3cn4cccc(C)c4n3)c2)CC1 | -3.05* | -3.4 | 2.0 | 2.33* | i | 8.4 | -11.6 | -34.7
COc1ccccc1N1CCN(C(=O)CCNS(=O)(=O)c2ccc(Br)s2)CC1 | 0.661 | 0.0 | -6.0 | 2.56* | i | 33.2 | ? | -76.7
O=C1NC(c2ccccc2)C(C(=O)c2cccs2)C(O)(C(F)(F)F)N1 (stereo not given) | 0.911 | -2.7 | -1.0 | 0.173 | i | -9.2 | . | .
CCOc1ccccc1C1NC(=S)NC(C)=C1C(=O)OCCSCC (stereo not given) | . | . | . | . | i | . | . | .
O=C(Nc1ccc2c(c1)OCO2)C1Cc2ccccc2CN1S(=O)(=O)c1cccs1 (stereo not given) | -1.16 | -3.8 | -4.0 | 5.54* | i | -2.6 | -0.255 | -21.5
CC(=O)c1ccc(N2C(=O)C3C(C2=O)C(C(=O)c2ccc(Cl)cc2)N2CCCC32)cc1 (stereo not given) | -1.36 | -19.8 | -7.0 | 29.3* | . | 0.8 | 334* | 470*
CCN=C(NCC)SC1CC(=O)N(c2ccccc2)C1=O (stereo not given) | -2.08 | -0.6 | -18.0 | 10.1* | i | -24.0 | -10.6 | -27.6
CCCCOc1cccc(NC(=O)c2ccc(Cl)c([N+](=O)[O-])c2)c1 | . | . | . | . | i | . | . | .
COc1ccccc1Oc1ccc(S(=O)(=O)NCc2ccccn2)cc1 | -0.212 | -5.1 | -5.0 | 12* | i | 7.7 | ? | ?
CN1C=CC2=C(C#N)C(N)C(C#N)(C#N)C(c3ccccc3)C2C1 (stereo not given) | -0.336 | 4.2 | 6.0 | 34.3* | . | -4.2 | 187* | 179*
CCOC(=O)C1=C(C)NC2=C(C(=O)CCC2)C1c1ccsc1 (stereo not given) | -0.443 | -1.3 | -5.0 | 0.755 | i | -13.1 | . | .
CCCNC(=O)c1cnn2c1NC(c1cc(OC)c(OC)c(OC)c1)CC2C(F)(F)F (stereo not given) | . | . | . | . | i | . | . | .
CCCOC(=O)C1=C(C)N(C)C(=O)NC1c1ccccc1I (stereo not given) | . | . | . | . | i | . | . | .
O=S(=O)(Nc1ccc2nc(-c3ccc(Br)o3)[nH]c2c1)c1ccccc1 | 0.774 | -8.0 | 2.0 | 0.591 | i | 29.4 | . | .
Oc1ccccc1C1Nc2cccc3cccc(c23)N1 | 0.0336 | 3.5 | 12.0 | 2.72* | . | 4.1 | ? | -22.3
Cc1cccc(N2CCN(C(=O)C3CCN(c4nnc(-n5cccc5)s4)CC3)CC2C)c1 (stereo not given) | -1.63 | -0.1 | -18.0 | 16* | i | 23.4 | ? | -48.2
O=C1COc2ccc(C(=O)CSc3nnc(Cc4cccs4)n3-c3ccccc3)cc2N1 | 0.455 | -0.2 | 33.0 | 5.19* | i | 8.2 | 5.31 | -23.6
SMILES | M1 antagonist | Hsp90 block | Ecoli WT expand | M1 ag | BAP1 block | Ecoli tolC | M1 ag confirm | M4 ag counter
COc1ccc(S(=O)(=O)N(Cc2ccccc2)Cc2nc(-c3ccccc3)no2)cc1 | -0.745 | -0.8 | -14.0 | 23.3* | i | 27.5 | 5.4 | -41.3
Cc1c(Cl)cccc1NC(=O)c1ccc(C(C)(C)C)cc1 | . | . | . | . | i | . | . | .
CCN=C1SC(CC(=O)Nc2ccccc2)C(=O)N1CC (stereo not given) | -3.76* | 1.3 | 2.0 | 10.9* | i | -5.5 | ? | -55.8
CCC(=O)NC(=Nc1nc(C)c2cc(C)cc(C)c2n1)NC(=O)CC | . | . | . | . | i | . | . | .
Cc1ccc(Cn2nnc(C(=O)Nc3cccc(C)c3C)c2N)cc1 | 0.0142 | -1.4 | -10.0 | 7.51* | i | 1.0 | 4.21 | -61.8
CCCCn1c(SCC(=O)Nc2nnc(C)s2)nnc1-c1ccoc1C | -0.396 | 0.5 | 0.0 | 3.24* | i | 25.9 | ? | -37.6
O=C(NCC(c1cccnc1)N1CCN(c2ccc(F)cc2)CC1)c1cccc(Cl)c1 (stereo not given) | -1.25 | 0.5 | 3.0 | 5.84* | i | 6.2 | ? | -50.9
COc1ccc(S(=O)(=O)N2Cc3ccccc3CC2C(=O)Nc2ccc(O)cc2)cc1OC (stereo not given) | -0.666 | 2.4 | -5.0 | 4.02* | i | 6.8 | -4.02 | -23.7
CCOc1ccc(C(=O)Nc2ccc(-c3nc4cc(C)c(C)cc4o3)cc2)cc1 | . | . | . | . | i | . | . | .
O=C(NCC1CCCO1)c1cccc(N2C(=O)C3CC=CCC3C2=O)c1 (stereo not given) | . | . | . | . | i | . | . | .
Cc1ccc(COc2cc3oc(=O)cc(C)c3cc2Cl)cc1 | . | . | . | . | i | . | . | .
O=C(Nc1ccc2oc(-c3ccc4ccccc4c3)nc2c1)c1cc([N+](=O)[O-])ccc1Cl | . | . | . | . | i | . | . | .
O=C(CSc1nnc(Cn2nnc3ccccc32)o1)N(Cc1ccc(F)cc1)c1ccccc1 | -2.15 | -3.1 | -22.0 | 6.18* | i | 43.9 | -33.9* | -18
CCOC(=O)C1CCCN(C(=O)CN2CCN(Cc3ccc(Cl)cc3)C2=O)C1 (stereo not given) | -0.439 | -0.7 | 1.0 | 22.8* | i | 8.9 | 202* | -50.6
COc1ccc(CCN(Cc2cccs2)S(=O)(=O)c2ccc(-n3cnnn3)cc2)cc1OC | -0.323 | -1.4 | -18.0 | 4.5* | i | 17.5 | ? | -66.4*

Screening results (PubChem)
